In ChEMBL document CHEMBL3352816, “Synthesis and antiproliferative activity of imidazo[2,1-b][1,3,4]thiadiazole derivatives” (Bioorg Med Chem Lett, 2014) one finds Activity, GI50 and TGI data, which are given here for 1 compound.

Molecules are shown by their SMILES. Active and inactive are the calls of the source. The rule behind the calls is not given here.

Data set [1] has as its system REH. Nature of the data set: Induction of apoptosis in human REH cells assessed as induction of ROS production at 500 nM after 10 mins by flow cytometric analysis (reference value: 0.33 %). It is filed as functional. In general terms: A flow cytometer gives signals particle by particle.
Data set [2] relates to REH. In words: Induction of apoptosis in human REH cells assessed as induction of ROS production at 10 uM after 10 mins by flow cytometric analysis (reference value: 0.33 %). Type of data set: functional.
The test system of data set [3] is REH. In words: Induction of apoptosis in human REH cells assessed as caspase 3 cleavage after 48 hrs by Western blot analysis. Type of data set: functional, cell-based. An outline of the steps:
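Reh cell lysates were prepared after 48 h treatment at 500 nM and 1 µM, with DMSO-treated cells as control. Western blotting used primary antibodies against KU70, PARP1, caspase 3, BID, caspase 9, FAS and caspase 8, with tubulin also probed.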
Background: A western blot detects proteins with antibodies after separation by electrophoresis.

Data set [4] in a line: Growth inhibition of human Leukemia cells. Type of data set: functional. The conditions noted are these: Leukemia cell.
Another data set has as its system K562. Nature of the data set: Cytotoxicity against human K562 cells assessed as reduction in cell viability after 24 to 72 hrs by trypan blue exclusion assay. It is filed as functional, cell-based. An outline of the steps:
(§1)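 Reh, K562 and Nalm6 leukemic cells were treated with 10, 50, 100 and 250 µM or with 0.1, 0.5, 1, 5 and 10 µM (compounds dissolved in DMSO). Viability was scored by trypan blue after 24, 48 and 72 h. DMSO-treated cells served as vehicle control.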

The next data set relates to NALM-6. In words: Cytotoxicity against human NALM6 cells assessed as reduction in cell viability at 0.1 to 10 uM by trypan blue exclusion assay. It is filed as functional, cell-based. The conditions noted are these: TDE = time-dependent effect. An outline of the steps:
as §1

In data set [5] the test system is REH. Nature of the data set: Cytotoxicity against human REH cells assessed as induction of cell death at 3 uM after 24 to 72 hrs by live-dead cell assay. It is filed as functional, cell-based. Conditions: in the assay text read “24 to 48 hrs” for “24 to 72 hrs”. An outline of the steps:
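Reh leukemic and 293T human kidney epithelial cells were treated at 3 µM and compared by live-dead cell assay at 24 and 48 h.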

The subject of a further data set is HEK293. In words: Cytotoxicity against HEK293 cells assessed as reduction in cell viability at 3 uM after 24 to 72 hrs by trypan blue exclusion assay. It is filed as cell-based. Conditions: human, hek293, 3 µM.
Data set [6] relates to REH. In words: Cell cycle arrest in human REH cells assessed as reduction of cells in G1 phase after 48 hrs using propidium iodide by FACS analysis. Type of data set: functional, cell-based. An outline of the steps: (§2)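 Reh and Nalm6 cells exposed 48 h to 0.1, 0.5, 1 and 5 µM, harvested, stained with propidium iodide and analysed by flow cytometry. Gated fractions were sub G1, G1, S and G2. DMSO-treated cells served as vehicle control. Three independent experiments for Reh and two for Nalm6.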

A short description of data set [7]: Cell cycle arrest in human NALM6 cells assessed as reduction of cells in G1 phase after 48 hrs using propidium iodide by FACS analysis. It is filed as functional, cell-based. The conditions noted are these: NALM-6. An outline of the steps:
as §2

Data set [8] can be described thus: Cell cycle arrest in human NALM6 cells assessed as reduction of cells in S phase after 48 hrs using propidium iodide by FACS analysis. Type of data set: functional, cell-based. The conditions noted are these: NALM-6. An outline of the steps: as §2
In data set [9] the test system is REH. Nature of the data set: Induction of apoptosis in human REH cells assessed as early apoptotic cells at 1 uM after 48 hrs using annexin-v-FITC/propidium iodide by FACS analysis (reference value: 6.05 %). Type of data set: functional.
The subject of data set [10] is REH. Nature of the data set: Induction of apoptosis in human REH cells assessed as late apoptotic cells at 1 uM after 48 hrs using annexin-v-FITC/propidium iodide by FACS analysis (reference value: 5.51 %). It is filed as functional.
Data set [11] has as its system REH. Nature of the data set: Induction of apoptosis in human REH cells assessed as dead cells at 1 uM after 48 hrs using annexin-v-FITC/propidium iodide by FACS analysis (reference value: 0.03 %).

`O=Cc1c(-c2ccc(Br)cc2)nc2sc(Cc3ccccc3)nn12`: the Activity was 0.86% in the data set on REH [1]; 0.41% in the data set with REH [2]; “Dose-dependent effect” with REH [3]; “Dose-dependent effect” in the data set on K562; “tde” in the data set with NALM-6; “Non-toxic” with HEK293. Moreover, the Activity entry is “Dose-dependent effect” in the data set with REH [6]; “Dose-dependent effect” in [7]; “Dose-dependent effect” in data set [8]; 43.03% in the data set with REH [9]; 51.32% with REH [10]; 0.42% with REH [11]. In addition, the concentration for 50% growth inhibition (GI50) (in general, the concentration that inhibits growth by half) in [4] was determined as 1.41 µM. In addition, total growth inhibition in data set [4] (TGI) required 13.5 µM. Moreover, the outcome with REH [5] was Active.
